Results from different studies.
Each line is one published result; the experiments were not run side by side.
Organism: Acinetobacter baumannii
Observed: microbial growth

Compound | technique | strain | time | MIC
C[C@H]1COc2c(N3CCN(C)CC3)c(F)cc3c(=O)c(C(=O)O)cn1c23 | broth dilution | ATCC19606 |  | ≤ 0.125 µg/mL
CCCCCCC/C=C/C(=O)N1CC(=O)/C(=C(\C)O)C1=O |  | ATCC19606 |  | 100 µg/mL
CN(C)Cc1ccc2c(N(C)C)c3c(c(O)c2c1)C(=O)C1=C(O)[C@]2(O)C(=O)C(C(N)=O)=C(O)[C@@H](N(C)C)[C@@H]2C[C@@H]1C3 | broth dilution | ATCC19606 |  | 1 µg/mL
O=C(O)c1ccc(-n2cc(/C=N/Nc3cccc(Cl)c3)c(-c3cccc(F)c3)n2)cc1 |  | ATCCBAA1605 |  | 6.25 µg/mL
CN(Cc1ccc2cc3c(c(O)c2c1)C(=O)C1=C(O)[C@]2(O)C(=O)C(C(N)=O)=C(O)[C@@H](N(C)C)[C@@H]2C[C@@H]1C3)c1ccccc1 | broth dilution | ATCC19606 |  | 32 µg/mL
O=C(O)c1ccc(-n2cc(/C=N/Nc3ccc(Cl)cc3)c(-c3ccc4ccccc4c3)n2)cc1 |  | ATCCBAA1605 |  | 12.5 µg/mL
CO[C@H]1/C=C/O[C@@]2(C)Oc3c(C)c(O)c4c(O)c(c(/C=N/N5CCN(C)CC5)c(O)c4c3C2=O)NC(=O)/C(C)=C\C=C\[C@H](C)[C@H](O)[C@@H](C)[C@@H](O)[C@@H](C)[C@H](OC(C)=O)[C@@H]1C |  | NCTC13301 |  | 4 µg/mL
N#Cc1ccc(N/N=C/c2cn(-c3ccc(C(=O)O)cc3)nc2-c2ccc(F)cc2)cc1 |  | ATCCBAA1605 |  | > 25 µg/mL
N=C(N)c1cccc(OCc2ccc(COc3cccc(C(=N)N)c3)cc2)c1 | broth dilution | ATCC17978 |  | > 200 µg/mL
CN[C@@H]1[C@H](O[C@H]2[C@H](O[C@H]3[C@H](O)[C@@H](O)[C@H](N=C(N)N)[C@@H](O)[C@@H]3N=C(N)N)O[C@@H](C)[C@]2(O)C=O)O[C@@H](CO)[C@H](O)[C@H]1O |  | ATCC19606 |  | > 2000 µg/mL
O=C(CCc1ccc(O)c(O)c1)NCCCCCCCC[P+](c1ccccc1)(c1ccccc1)c1ccccc1.[Br-] | broth dilution | ATCC19606 | 18 h | > 32 µg/mL
NC[C@H]1O[C@H](O[C@H]2[C@H](O)[C@@H](O[C@H]3O[C@H](CO)[C@@H](O)[C@H](N)[C@H]3O)[C@H](N)C[C@@H]2N)[C@H](N)C[C@@H]1O |  |  |  | 1 µg/mL
CCCCC(=O)N1C(=O)/C(=C(/C)O)C(=O)C1CC(C)C (stereo not shown) |  | ATCC19606 |  | > 200 µg/mL
CC1(C)S[C@@H]2[C@H](NC(=O)C(C(=O)O)c3ccccc3)C(=O)N2[C@H]1C(=O)O (stereo partly shown) | broth dilution |  |  | 44.3 µM
CN(C)CC(C)(C)CNc1nc(F)c2c(c1O)C(=O)C1=C(O)[C@]3(O)C(=O)C(C(N)=O)=C(O)[C@@H](N(C)C)[C@@H]3C[C@@H]1C2.Cl | broth dilution | ATCC19606 |  | 4 µg/mL
CN(C)[C@@H]1C(O)=C(C(N)=O)C(=O)[C@@]2(O)C(O)=C3C(=O)c4c(cc5ccc(CN(C)S(C)(=O)=O)cc5c4O)C[C@H]3C[C@@H]12 | broth dilution | ATCC19606 |  | 32 µg/mL
C[C@H]1COc2c(N3CCN(C)CC3)c(F)cc3c(=O)c(C(=O)O)cn1c23 | broth dilution |  |  | 3.3 µM
O=[N+]([O-])c1ccc(O)c2ncccc12 | broth dilution | ATCC19606 |  | 8 µg/mL
CCCNc1nc(N(C)C)c2c(c1O)C(=O)C1=C(O)[C@]3(O)C(=O)C(C(N)=O)=C(O)[C@@H](N(C)C)[C@@H]3C[C@@H]1C2.Cl.Cl | broth dilution | ATCC19606 |  | > 32 µg/mL
CC(C)Oc1c(NC(=O)c2ccc(NC(=O)[C@H](CC(N)=O)NC(=O)c3ccc(NC(=O)c4ccc(C#N)cn4)cc3)cc2)ccc(C(=O)Nc2ccc(C(=O)O)cc2)c1O |  | DSM30008 |  | 0.125 µg/mL

Compound | technique | strain | time | MIC
CNC(C)C1CCC(N)C(OC2C(N)CC(N)C(OC3OCC(C)(O)C(NC)C3O)C2O)O1 (stereo not shown) |  |  |  | 0.5 to 1 µg/mL
CC(NCCCNC(=O)c1ccc(Cl)s1)c1cc2cc(Br)ccc2[nH]1 (stereo not shown) | broth dilution | ATCC19606 |  | 32 µg/mL
CN[C@H](CC(C)C)C(=O)N[C@H]1C(=O)N[C@@H](CC(N)=O)C(=O)N[C@H]2C(=O)N[C@H]3C(=O)N[C@H](C(=O)N[C@H](C(=O)O)c4cc(O)cc(O)c4-c4cc3ccc4O)[C@H](O)c3ccc(c(Cl)c3)Oc3cc2cc(c3O[C@@H]2O[C@H](CO)[C@@H](O)[C@H](O)[C@H]2O[C@H]2C[C@](C)(N)[C@H](O)[C@H](C)O2)Oc2ccc(cc2Cl)[C@H]1O | broth dilution | ATCC19606 | 18 h | > 32 µg/mL
O=[N+]([O-])c1ccc(O)c2ncccc12 |  | 19606 |  | 1.56 µM
O=C(CCCCCC[P+](c1ccccc1)(c1ccccc1)c1ccccc1)Nc1cc(O)c(O)c(O)c1.[Br-] | broth dilution | ATCC19606 | 18 h | > 32 µg/mL
CNC(=O)c1cc(Oc2ccc(NC(=O)Nc3ccc(Cl)c(C(F)(F)F)c3)cc2)ccn1 |  | DSM30007 |  | > 100 µM
CN(C)c1nc(NC(=O)CNC(C)(C)C)c(O)c2c1C[C@H]1C[C@H]3[C@H](N(C)C)C(O)=C(C(N)=O)C(=O)[C@@]3(O)C(O)=C1C2=O.Cl | broth dilution | ATCC19606 |  | > 32 µg/mL
CCCCCCC/C=C/C(=O)N1C(=O)/C(=C(\O)c2ccc(OCOCCOC)cc2)C(=O)C1CC(C)C (stereo not shown) |  | ATCC19606 |  | 200 µg/mL
N=C(N)c1ccc(OCCCCCOc2ccc(C(=N)N)cc2)cc1 | broth dilution | ATCC17978 |  | > 200 µg/mL
CCCCCCC/C=C/C(=O)N1C(=O)/C(=C(/C)O)C(=O)C1Cc1ccc(OC(C)(C)C)cc1 (stereo not shown) |  | ATCC19606 |  | > 200 µg/mL
N=C(N)c1ccc(OCc2cc(COc3ccc(C(=N)N)cc3)cc(-c3ccccc3)c2)cc1 | broth dilution | ATCC17978 |  | > 200 µg/mL
CCCNc1nc(F)c2c(c1O)C(=O)C1=C(O)[C@]3(O)C(=O)C(C(N)=O)=C(O)[C@@H](N(C)C)[C@@H]3C[C@@H]1C2.Cl.Cl | broth dilution | ATCC19606 |  | 0.125 µg/mL
CCCCCCC/C=C/C(=O)N1C(=O)/C(=C(/C)O)C(=O)C1CO (stereo not shown) |  | ATCC19606 |  | > 200 µg/mL
CC(NCCCCOc1ccc(Cl)c(Cl)c1)c1cc2cc(Br)ccc2[nH]1 (stereo not shown) | broth dilution | ATCC19606 |  | 32 µg/mL
C/C(O)=C1\C(=O)C(CC(C)C)N(C(=O)CCCCCc2ccccc2)C1=O (stereo not shown) |  | ATCC19606 |  | > 200 µg/mL
O=C(Nc1ccc([N+](=O)[O-])cc1F)c1ccccc1O | broth dilution | BAA1605 |  | > 64 µg/mL
CCn1cc(C(=O)O)c(=O)c2cc(F)c(N3CCNCC3)cc21 | broth dilution | BAA747 |  | 16 µM
O=C(CCCCCC[P+](c1ccccc1)(c1ccccc1)c1ccccc1)Nc1ccc(O)c(O)c1.[Br-] | broth dilution | ATCC19606 | 18 h | > 32 µg/mL
CC(C)CCNc1nc(Cl)c2c(c1O)C(=O)C1=C(O)[C@]3(O)C(=O)C(C(N)=O)=C(O)[C@@H](N(C)C)[C@@H]3C[C@@H]1C2.Cl.Cl.Cl | broth dilution | ATCC19606 |  | 4 µg/mL
O=C(O)c1ccc(-n2cc(/C=N/Nc3ccccc3F)c(-c3ccc4ccccc4c3)n2)cc1 |  | ATCCBAA1605 |  | 25 µg/mL
